In PubChem BioAssay AID1624 (Sanford-Burnham Center for Chemical Genomics, 2009):

Test system: PPC-1 cells, TRAIL potentiation, ATPlite luminescence, 24 h
Test: TRAIL killing potentiation in PPC-1 cells, confirmation, cell-based, ATPlite luminescence (AID 1624)
Conditions: stronger effect = higher value
How it was run: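 Schedule: 4 h compound pretreatment, then 24 h TRAIL exposure, 37 °C. System: PPC-1 human cancer cell line. Detection: ATP-based luminescence (ATPlite). Also added: TRAIL added after compound pretreatment. Dosing: compound at 1.25 to 5 µM final concentration.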

[1] = compound alone cytotoxicity, at 5 µM
[2] = compound plus TRAIL, at 1.25 µM

SMILES | cytotoxicity with TRAIL (at 5 µM) | cytotoxicity without TRAIL [1] | cytotoxicity without TRAIL (compound alone, at 1.25 µM) | cytotoxicity without TRAIL (compound alone, at 2.5 µM) | cytotoxicity with TRAIL [2] | cytotoxicity with TRAIL (compound plus TRAIL, at 2.5 µM)
CCSc1nc(-c2ccccc2)nc(C(Cl)Cl)n1 | 96% | 41% | 18% | 26% | 43% | 61%
CSc1nc(-c2ccccc2)nc(C(Cl)Cl)n1 | 100% | 56% | 52% | 56% | 83% | 96%
CSc1nc(-c2ccc(C)cc2)nc(C(Cl)Cl)n1 | 100% | 45% | 49% | 48% | 94% | 100%
